Measurements: ChEMBL document CHEMBL1152665, “1,3,4-Oxadiazole-2(3H)-thione and its analogues: a new class of non-competitive nucleotide pyrophosphatases/phosphodiesterases 1 inhibitors” (Bioorg Med Chem, 2009)

Legend:
[1] = Inhibition of snake venom NPP1 assessed as release of p-nitrophenol after 30 mins by microtitre plate spectrophotometry; parameters: species or system Naja naja
Outline: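 Substrate: 0.33 mM bis-(p-nitrophenyl) phosphate. p-Nitrophenol release read at 410 nm, 37 °C, after 30 min incubation. Initial rates taken as OD/min change, run in triplicate. Cysteine and EDTA served as positive controls.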

[2] = Noncompetitive inhibition of snake venom NPP1 by Dixon plot analysis; parameters: species or system Naja naja
[3] = target: T1, Ectonucleotide pyrophosphatase/phosphodiesterase family member 1 (Homo sapiens, UniProt P22413); test: Noncompetitive inhibition of human recombinant NPP1 by Dixon plot analysis
T1 sequence (P22413 whole entry): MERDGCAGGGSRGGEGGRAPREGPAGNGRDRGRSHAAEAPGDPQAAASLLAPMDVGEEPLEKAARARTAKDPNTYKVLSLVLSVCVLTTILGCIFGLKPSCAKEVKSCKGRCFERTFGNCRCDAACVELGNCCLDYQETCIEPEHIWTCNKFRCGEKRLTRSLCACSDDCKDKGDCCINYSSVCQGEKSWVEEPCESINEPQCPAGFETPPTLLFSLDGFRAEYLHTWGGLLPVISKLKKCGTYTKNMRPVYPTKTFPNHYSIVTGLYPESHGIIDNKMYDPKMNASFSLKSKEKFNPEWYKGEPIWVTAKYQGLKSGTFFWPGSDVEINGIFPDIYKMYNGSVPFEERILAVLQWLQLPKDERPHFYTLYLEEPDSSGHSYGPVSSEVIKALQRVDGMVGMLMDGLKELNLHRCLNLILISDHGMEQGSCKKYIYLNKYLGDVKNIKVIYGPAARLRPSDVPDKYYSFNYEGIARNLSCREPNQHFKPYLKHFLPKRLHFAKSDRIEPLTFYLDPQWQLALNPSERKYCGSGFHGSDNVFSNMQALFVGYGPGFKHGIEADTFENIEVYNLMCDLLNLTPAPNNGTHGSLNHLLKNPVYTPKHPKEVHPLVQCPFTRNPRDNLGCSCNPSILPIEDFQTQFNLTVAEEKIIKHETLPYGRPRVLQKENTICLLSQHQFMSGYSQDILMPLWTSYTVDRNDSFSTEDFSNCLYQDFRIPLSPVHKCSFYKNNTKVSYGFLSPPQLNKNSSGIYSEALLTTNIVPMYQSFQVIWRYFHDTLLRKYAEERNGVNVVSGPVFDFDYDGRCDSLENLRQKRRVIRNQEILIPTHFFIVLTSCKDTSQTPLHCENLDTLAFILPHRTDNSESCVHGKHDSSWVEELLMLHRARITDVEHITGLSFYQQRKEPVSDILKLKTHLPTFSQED
Outline: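 Same human NPP1 assay at fixed inhibitor concentrations. Dixon plots run at p-nitrophenyl phenyl phosphonate 0.4, 0.6, 0.8 and 1.0 mM, and Lineweaver–Burk plots from initial velocities. Secondary replots were slope versus 1/[S], and 1/Vmaxapp or slope versus inhibitor. Ki is the mean of five values from these plots; points are means of three experiments.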

[4] = target: T1, Ectonucleotide pyrophosphatase/phosphodiesterase family member 1; test: Inhibition of human recombinant NPP1 assessed as release of p-nitrophenol by microtitre plate spectrophotometry
Outline: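 Soluble catalytic extracellular domain of human NPP1. Substrate p-nitrophenyl phenyl phosphonate in 20 mM Tris–HCl pH 8.0, 0.5 M NaCl, 1 mM CaCl2. p-Nitrophenol release read at 405 nm, 37 °C, microtitre plate. Triplicates; IC50 given with SEM of 3–5 experiments.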

[5] = Cytotoxicity against human neutrophils assessed as cell viability up to 200 ug/mL after 30 mins by WST1 assay; assay type: cell-based, Neutrophil
Outline: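 Neutrophils isolated from heparinized venous blood of healthy volunteers (Ficoll sedimentation, ammonium chloride 0.83% RBC lysis), 1 × 10^7 cells/mL, exposed to compounds at 200–12.5 µg/mL (five concentrations) for 30 min. Then WST-1 0.25 mM, 3 h at 37 °C with shaking, absorbance 450 nm. Mean of five replicates; % viability relative to untreated control.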

| SMILES | IC50 ([1]; read-out: IC50) [µM] | Ki [2] [µM] | Ki [3] [µM] | IC50 [4] [µM] | IC50 [1] | viability at 0.5 h [5] [%] |
| --- | --- | --- | --- | --- | --- | --- |
| Oc1ccc(-c2n[nH]c(=S)o2)cc1 | 960 | 1150 | – | – | – | – |
| S=c1[nH]nc(-c2ccncc2)o1 | > 1000 | – | – | – | – | – |
| S=c1[nH]nc(C(c2ccccc2)c2ccccc2)s1 | > 1000 | – | – | – | – | – |
| S=c1[nH]nc(CCCc2n[nH]c(=S)o2)o1 | 429 | 450 | 150 | 467 | – | – |
| S=c1[nH]nc(-c2cccc(OCc3ccccc3)c2)o1 | > 1000 | – | 360 | 494 | – | – |
| Oc1ccc(-c2nn(Cc3ccccc3)c(=S)s2)cc1 | – | – | – | – | Not Active | – |
| CCCOc1ccc(-c2nn(CC)c(=S)s2)cc1 | – | – | – | – | Not Active | – |
| CCCn1nc(-c2ccc(O)cc2)sc1=S | – | – | – | – | Not Active | – |
| S=c1sc(-c2ccc(OCc3ccccc3)cc2)nn1Cc1ccccc1 | – | – | – | – | Not Active | – |
| CCCCCCCCn1nc(-c2ccc(OCc3ccccc3)cc2)oc1=S | > 1000 | – | – | – | – | – |
| S=c1[nH]nc(Cc2n[nH]c(=S)s2)s1 | 839 | 1050 | – | – | – | > 90 |
| Oc1cccc(-c2n[nH]c(=S)o2)c1 | 1000 | 1050 | – | – | – | – |
| CC(C)(C)[Si](C)(C)Oc1ccc(-c2n[nH]c(=S)s2)cc1 | 66.5 | 100 | – | > 1000 | – | > 90 |
| Oc1ccc(-c2n[nH]c(=S)s2)cc1 | 390 | 350 | 850 | 900 | – | – |
| CC(C)(C)[Si](C)(C)Oc1ccc(-c2n[nH]c(=S)o2)cc1 | 383 | 375 | 360 | 368 | – | > 90 |
| S=c1[nH]nc(-c2ccncc2)s1 | 660 | 525 | – | 998 | – | – |
| S=c1[nH]nc(-c2ccc(OCc3ccccc3)cc2)o1 | 900 | 1400 | 850 | 628 | – | – |
| S=c1[nH]nc(Cc2n[nH]c(=S)o2)o1 | 850 | 500 | – | > 1000 | – | – |
